System: HEK-293T
Test: Multiplex assay against HEK293T;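 on Population Tubulin-Different-Phenotype (%): share of the cells with healthy nuclei that show this phenotype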
Assay type: toxicity, cell-based
Conditions: human
Summary of the method: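 Compound was added to live cells that had been stained at seeding with Hoechst33342, BioTracker Green Microtubule Cytoskeleton Dye, MitoTracker Red and Annexin V Alexa Fluor 680, and imaging followed on a CQ1 microscope at 37°C and 5% CO2. CellPathfinder machine-learning gating divided cells into Hoechst high-intensity objects or normal cells, normal cells into healthy, pyknosed or fragmented nuclei, and pyknosed cells into mitotic or apoptotic. Tubulin, mitochondrial-mass and membrane-permeability phenotypes are per cents of healthy-nucleus cells.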

[1] = 12 h, 1 µM, compound concentration 1 uM, replicate 1
[2] = 12 h, 1 µM, compound concentration 1 uM, replicate 2
[3] = 12 h, 10 µM, compound concentration 10 uM, replicate 1
[4] = 12 h, 10 µM, compound concentration 10 uM, replicate 2
[5] = 24 h, 1 µM, compound concentration 1 uM, replicate 1
[6] = 24 h, 1 µM, compound concentration 1 uM, replicate 2
[7] = 24 h, 10 µM, compound concentration 10 uM, replicate 1
[8] = 24 h, 10 µM, compound concentration 10 uM, replicate 2

## c1ccc2oc(-c3csc(C4CCN(Cc5nc6ncccc6[nH]5)CC4)n3)cc2c1
[1]
  Population Apoptotic (%): 23%
  Population Fragmented Nuclei (%): 23%
  Population Healthy Nuclei (%): 39%
  Population Hoechst High Intensity Objects (%): 19%
  Population Membrane Permeable-Phenotype (%): 5%
  Population Mitochondria Different-Phenotype (%): 5%
  Population Mitotic Cells (%): 76%
  Population Normal (%): 80%
  Population Pyknosed Nuclei (%): 37%
  Population Tubulin-Different-Phenotype (%): 7%
  Total Cell Count: 599
[2]
  Population Apoptotic (%): 13%
  Population Fragmented Nuclei (%): 4%
  Population Healthy Nuclei (%): 83%
  Population Hoechst High Intensity Objects (%): 4%
  Population Membrane Permeable-Phenotype (%): 1%
  Population Mitochondria Different-Phenotype (%): 21%
  Population Mitotic Cells (%): 86%
  Population Normal (%): 95%
  Population Pyknosed Nuclei (%): 11%
  Population Tubulin-Different-Phenotype (%): 13%
  Total Cell Count: 1174
[3]
  Population Apoptotic (%): 17%
  Population Fragmented Nuclei (%): 18%
  Population Healthy Nuclei (%): 54%
  Population Hoechst High Intensity Objects (%): 14%
  Population Membrane Permeable-Phenotype (%): 5%
  Population Mitochondria Different-Phenotype (%): 5%
  Population Mitotic Cells (%): 82%
  Population Normal (%): 85%
  Population Pyknosed Nuclei (%): 26%
  Population Tubulin-Different-Phenotype (%): 4%
  Total Cell Count: 511
[4]
  Population Apoptotic (%): 12%
  Population Fragmented Nuclei (%): 6%
  Population Healthy Nuclei (%): 86%
  Population Hoechst High Intensity Objects (%): 3%
  Population Membrane Permeable-Phenotype (%): 2%
  Population Mitochondria Different-Phenotype (%): 10%
  Population Mitotic Cells (%): 87%
  Population Normal (%): 96%
  Population Pyknosed Nuclei (%): 7%
  Total Cell Count: 1122
[5]
  Population Apoptotic (%): 20%
  Population Fragmented Nuclei (%): 21%
  Population Healthy Nuclei (%): 50%
  Population Hoechst High Intensity Objects (%): 15%
  Population Membrane Permeable-Phenotype (%): 8%
  Population Mitochondria Different-Phenotype (%): 10%
  Population Mitotic Cells (%): 79%
  Population Normal (%): 84%
  Population Pyknosed Nuclei (%): 28%
  Population Tubulin-Different-Phenotype (%): 13%
  Total Cell Count: 538
[6]
  Population Apoptotic (%): 15%
  Population Fragmented Nuclei (%): 5%
  Population Healthy Nuclei (%): 86%
  Population Hoechst High Intensity Objects (%): 6%
  Population Membrane Permeable-Phenotype (%): 4%
  Population Mitochondria Different-Phenotype (%): 12%
  Population Mitotic Cells (%): 84%
  Population Normal (%): 93%
  Population Pyknosed Nuclei (%): 7%
  Population Tubulin-Different-Phenotype (%): 30%
  Total Cell Count: 1346
[7]
  Population Apoptotic (%): 16%
  Population Fragmented Nuclei (%): 20%
  Population Healthy Nuclei (%): 60%
  Population Hoechst High Intensity Objects (%): 15%
  Population Membrane Permeable-Phenotype (%): 7%
  Population Mitochondria Different-Phenotype (%): 5%
  Population Mitotic Cells (%): 83%
  Population Normal (%): 84%
  Population Pyknosed Nuclei (%): 19%
  Population Tubulin-Different-Phenotype (%): 7%
  Total Cell Count: 500
[8]
  Population Apoptotic (%): 5%
  Population Fragmented Nuclei (%): 11%
  Population Healthy Nuclei (%): 84%
  Population Hoechst High Intensity Objects (%): 3%
  Population Membrane Permeable-Phenotype (%): 6%
  Population Mitochondria Different-Phenotype (%): 2%
  Population Mitotic Cells (%): 95%
  Population Normal (%): 96%
  Population Pyknosed Nuclei (%): 3%
  Population Tubulin-Different-Phenotype (%): 9%
  Total Cell Count: 1653
